Results taken from ChEMBL document CHEMBL1139985, “Discovery of (S)-2-((S)-2-(3,5-difluorophenyl)-2-hydroxyacetamido)-N-((S,Z)-3-methyl-4-oxo-4,5-dihydro-3H-benzo[d][1,2]diazepin-5-yl)propanamide (BMS-433796): a gamma-secretase inhibitor with Abeta lowering activity in a transgenic mouse model of Alzheimer's disease” (Bioorg Med Chem Lett, 2007).
Blank lines part the entries; values can stand above or below the molecule they belong to. Activity calls are given as the source filed them. The rule behind the calls is not given here.

Assays:
Gamma-secretase = assay: Inhibition of gamma secretase assessed as reduction of amyloid beta level in H4 cells; assay type: cell-based, Homo sapiens
Outline: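 H4 cells; Aβ40 lowering measured in a cell-based assay; IC50 values are means of two experiments, 16 data points each, intra-assay variance <10%.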

[1] = Drug level in Tg2576 mouse brain at 30 umol/kg, po after 3 hrs; assay type: ADME, organism-based; settings: read-out: Drug uptake
Outline: (§1)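 Tg2576 mice, single oral dose of 30 µmol/kg; brain and plasma sampled 3 h after dosing for Aβ (% inhibition) and compound levels; n = 7-10; means ± SEM.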

Mus musculus [2] = assay: Inhibition of beta amyloid peptide in Tg2576 mouse brain at 30 umol/kg, po after 3 hrs; assay type: functional; outline: as §1
[3] = Drug level in Tg2576 mouse plasma at 30 umol/kg, po after 3 hrs; assay type: ADME, organism-based; settings: read-out: Drug uptake; outline: as §1
Mus musculus [4] = assay: Inhibition of beta amyloid peptide in Tg2576 mouse plasma at 30 umol/kg, po after 3 hrs; assay type: functional; outline: as §1
Mus musculus [5] = assay: Inhibition of beta amyloid peptide in po dosed Tg2576 mouse brain after 3 hrs; assay type: functional, organism-based
Outline: (§2)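 Tg2576 mice dosed orally; brain and plasma Aβ measured 3 h after dosing; ED50 derived from dose-dependent Aβ reduction.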

Mus musculus [6] = assay: Inhibition of beta amyloid peptide in po dosed Tg2576 mouse plasma after 3 hrs; assay type: functional; outline: as §2
Mus musculus [7] = assay: Inhibition of beta amyloid peptide in Tg2576 mouse brain at 30 umol/kg, po, qd after 14 days; assay type: functional; set-up: scale not given: the % may be the effect or the level left
Outline: (§3)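 Tg2576 mice dosed orally at 4 or 30 µmol/kg, once daily for 1 or 14 days or twice daily (30 µmol/kg); brain Aβ inhibition measured.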

Mus musculus [8] = assay: Toxicity in Tg2576 mouse at 30 umol/kg, po bid after 10 days; assay type: organism-based; settings: in vivo, 240 h
Outline: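 Tg2576 mice dosed orally at 30 µmol/kg twice daily; clinical signs, body weight and mortality monitored; intestinal histopathology assessed.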

Mus musculus [9] = assay: Inhibition of beta amyloid peptide in Tg2576 mouse brain at 30 umol/kg, po bid after 14 days; assay type: functional; set-up: scale not given: the % may be the effect or the level left; outline: as §3
Mus musculus [10] = organism: Mus musculus; assay: Reduction of beta amyloid peptide in Tg2576 mouse brain after 12 hrs; assay type: functional, organism-based
Mus musculus [11] = organism: Mus musculus; assay: Increase in beta amyloid peptide in Tg2576 mouse plasma after 24 hrs; assay type: functional
Mus musculus [12] = assay: Inhibition of beta amyloid peptide in Tg2576 mouse brain at 4 umol/kg, po qd after 1 day; assay type: functional; set-up: scale not given: the % may be the effect or the level left; outline: as §3
[13] = Terminal half life in Sprague-Dawley rat at 2.3 umol/kg, iv; assay type: ADME, organism-based; settings: in vivo
Mus musculus [14] = organism: Mus musculus; assay: Reduction of beta amyloid peptide in Tg2576 mouse plasma after 12 hrs; assay type: functional, organism-based
Mus musculus [15] = assay: Inhibition of beta amyloid peptide in Tg2576 mouse brain at 30 umol/kg, po qd after 1 day; assay type: functional; set-up: scale not given: the % may be the effect or the level left; outline: as §3
[16] = Clearance in Sprague-Dawley rat at 2.3 umol/kg, iv; assay type: ADME, organism-based; settings: in vivo
[17] = Inhibition of human Cytochrome P450; assay type: ADME
Outline: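 Inhibition of human CYPs measured in vitro as IC50.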

Mus musculus [18] = assay: Inhibition of beta amyloid peptide in Tg2576 mouse brain at 4 umol/kg, po qd after 14 days; assay type: functional; set-up: scale not given: the % may be the effect or the level left; outline: as §3
[19] = Oral bioavailability in Sprague-Dawley rat at 35 umol/kg; assay type: ADME, organism-based; settings: in vivo
Outline: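 Rats dosed orally with a PEG-400 suspension at 35 µmol/kg; bioavailability from plasma exposure.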

Homo sapiens = organism: Homo sapiens; assay: Ratio of IC50 for Notch processing to IC50 for amyloid beta processing

SMILES: CC1=NN(C)C(=O)C(NC(=O)[C@H](C)NC(=O)Cc2cc(F)cc(F)c2)c2ccccc21 (some centres undefined)
IC50 (Gamma-secretase): 1.3 nM

SMILES: C[C@H](NC(=O)[C@@H](O)c1cc(F)cc(F)c1)C(=O)N[C@H]1C(=O)N(C)N=Cc2ccccc21
concentration at 3 h [1]: 72 nM
inhibition in vivo at 30 µmol/kg (Mus musculus [2]): 29%
IC50 (Gamma-secretase): 30 nM
concentration at 3 h [3]: 546 nM

SMILES: CC(C)C[C@H](NC(=O)Cc1ccsc1)C(=O)NC1C(=O)N(C)N=Cc2ccccc21 (some centres undefined)
IC50 (Gamma-secretase): 0.7 nM

SMILES: CC1=NN(C)C(=O)C(NC(=O)[C@H](C)NC(=O)Cc2ccoc2)c2ccccc21 (some centres undefined)
IC50 (Gamma-secretase): 2 nM

SMILES: C[C@H](NC(=O)Cc1cc(F)cc(F)c1)C(=O)NC1C(=O)N(C)N=Cc2ccccc21 (some centres undefined)
concentration at 3 h [1]: 12 nM
inhibition in vivo at 30 µmol/kg (Mus musculus [2]): 54%
inhibition in vivo at 30 µmol/kg (Mus musculus [4]): 75%
IC50 (Gamma-secretase): 6 nM
concentration at 3 h [3]: 199 nM

SMILES: C[C@H](NC(=O)Cc1ccsc1)C(=O)NC1C(=O)N(C)N=Cc2ccccc21 (some centres undefined)
IC50 (Gamma-secretase): 1 nM

SMILES: C[C@H](NC(=O)[C@H](O)c1cc(F)cc(F)c1)C(=O)N[C@@H]1C(=O)N(C)N=Cc2ccccc21
concentration at 3 h [1]: 202 nM
inhibition in vivo at 30 µmol/kg (Mus musculus [2]): 91%
Activity (Mus musculus [5]): Active
inhibition in vivo at 30 µmol/kg (Mus musculus [4]): 86%
IC50 (Gamma-secretase): 10 nM
concentration at 3 h [3]: 2750 nM

SMILES: CC(C)C[C@H](NC(=O)CC1CCCCC1)C(=O)NC1C(=O)N(C)N=Cc2ccccc21 (some centres undefined)
IC50 (Gamma-secretase): 14 nM

SMILES: C[C@H](NC(=O)Cc1cccc(F)c1)C(=O)NC1C(=O)N(C)N=Cc2ccccc21 (some centres undefined)
IC50 (Gamma-secretase): 8 nM

SMILES: CC(C)C[C@H](NC(=O)Cc1ccc(F)cc1)C(=O)NC1C(=O)N(C)N=Cc2ccccc21 (some centres undefined)
IC50 (Gamma-secretase): 14 nM

SMILES: C[C@H](NC(=O)[C@@H](O)c1cc(F)cc(F)c1)C(=O)N[C@@H]1C(=O)N(C)N=Cc2ccccc21
Activity (Mus musculus [7]): 89%
Activity (Mus musculus [8]): Toxic
Activity (Mus musculus [9]): 98%
Activity (Mus musculus [10]): Active
Activity (Mus musculus [11]): 60%
Activity (Mus musculus [12]): 25%
half-life [13]: 4.6 h
Activity (Mus musculus [14]): Active
Activity (Mus musculus [15]): 83%
concentration at 3 h [1]: 133 nM
clearance [16]: 5.2 mL/min/kg
IC50 [17]: > 100000 nM
inhibition in vivo at 30 µmol/kg (Mus musculus [2]): 90%
Activity (Mus musculus [5]): Active
Activity (Mus musculus [18]): 38%
bioavailability [19]: 31%
inhibition in vivo at 30 µmol/kg (Mus musculus [4]): 88%
IC50 (Gamma-secretase): 0.3 nM
Ratio IC50 (Homo sapiens): 0.5
concentration at 3 h [3]: 1960 nM

SMILES: C[C@H](NC(=O)C(=O)c1cc(F)cc(F)c1)C(=O)NC1C(=O)N(C)N=Cc2ccccc21 (some centres undefined)
concentration at 3 h [1]: 280 nM
inhibition in vivo at 30 µmol/kg (Mus musculus [2]): 92%
inhibition in vivo at 30 µmol/kg (Mus musculus [4]): 98%
IC50 (Gamma-secretase): 1 nM
concentration at 3 h [3]: 2090 nM

SMILES: CC(C)C[C@H](NC(=O)Cc1cccs1)C(=O)NC1C(=O)N(C)N=Cc2ccccc21 (some centres undefined)
IC50 (Gamma-secretase): 1.9 nM

SMILES: C[C@H](NC(=O)[C@@H](O)c1cc(F)cc(F)c1)C(=O)NC1C(=O)N(C)N=Cc2ccccc21 (some centres undefined)
IC50 (Gamma-secretase): 0.2 nM

SMILES: CC(C)C[C@H](NC(=O)[C@H](O)c1ccccc1)C(=O)NC1C(=O)N(C)N=Cc2ccccc21 (some centres undefined)
IC50 (Gamma-secretase): 56 nM

SMILES: C[C@H](NC(=O)Cc1cccnc1)C(=O)NC1C(=O)N(C)N=Cc2ccccc21 (some centres undefined)
IC50 (Gamma-secretase): 162 nM

SMILES: CC(C)C[C@H](NC(=O)Cc1cc(F)cc(F)c1)C(=O)NC1C(=O)N(C)N=Cc2ccccc21 (some centres undefined)
IC50 (Gamma-secretase): 0.5 nM

SMILES: CC(C)C[C@H](NC(=O)Cc1ccccc1F)C(=O)NC1C(=O)N(C)N=Cc2ccccc21 (some centres undefined)
IC50 (Gamma-secretase): 22 nM

Continued by falling IC50 (Gamma-secretase), values first:

IC50 (Gamma-secretase): 750 nM
SMILES: C[C@H](NC(=O)[C@H](O)c1cc(F)cc(F)c1)C(=O)N[C@H]1C(=O)N(C)N=Cc2ccccc21

IC50 (Gamma-secretase): 269 nM
SMILES: C[C@H](NC(=O)Cc1ccc2ccccc2c1)C(=O)NC1C(=O)N(C)N=Cc2ccccc21 (some centres undefined)

IC50 (Gamma-secretase): 59 nM
SMILES: C[C@H](NC(=O)Cc1ccc(F)cc1)C(=O)NC1C(=O)N(C)N=Cc2ccccc21 (some centres undefined)

IC50 (Gamma-secretase): 43 nM
SMILES: C[C@H](NC(=O)CC1CCCCC1)C(=O)NC1C(=O)N(C)N=Cc2ccccc21 (some centres undefined)

IC50 (Gamma-secretase): 24 nM
SMILES: C[C@H](NC(=O)Cc1ccco1)C(=O)NC1C(=O)N(C)N=Cc2ccccc21 (some centres undefined)

IC50 (Gamma-secretase): 10 nM
SMILES: C[C@H](NC(=O)Cc1cccc(Cl)c1)C(=O)NC1C(=O)N(C)N=Cc2ccccc21 (some centres undefined)

concentration at 3 h [1]: 6 nM
IC50 (Gamma-secretase): 9 nM
concentration at 3 h [3]: 205 nM
SMILES: C[C@H](NC(=O)Cc1cc(F)cc(F)c1)C(=O)NC1C(=O)N(C)NCc2ccccc21 (some centres undefined)
ED50 (Mus musculus [6]): 5 µmol/kg
inhibition in vivo at 30 µmol/kg (Mus musculus [2]): 51%
inhibition in vivo at 30 µmol/kg (Mus musculus [4]): 80%

IC50 (Gamma-secretase): 4 nM
SMILES: CC(C)N1N=Cc2ccccc2C(NC(=O)[C@H](C)NC(=O)Cc2cc(F)cc(F)c2)C1=O (some centres undefined)

IC50 (Gamma-secretase): 3 nM
SMILES: C[C@H](NC(=O)Cc1cccs1)C(=O)NC1C(=O)N(C)N=Cc2ccccc21 (some centres undefined)

IC50 (Gamma-secretase): 2 nM
SMILES: CC(C)C[C@H](NC(=O)Cc1cccc(F)c1)C(=O)NC1C(=O)N(C)N=Cc2ccccc21 (some centres undefined)

IC50 (Gamma-secretase): 0.4 nM
SMILES: CC(C)C[C@H](NC(=O)[C@@H](O)c1ccccc1)C(=O)NC1C(=O)N(C)N=Cc2ccccc21 (some centres undefined)
